pIC50: −log10 of the molar value. Converted amounts (≈) assume the structure as drawn.

Test [1] concerns Mycobacterium tuberculosis. As to the kind of experiment: Antimicrobial activity against Mycobacterium tuberculosis H37Rv after 21 days by micro-broth dilution method. The format is functional. The note with it: 504 h. In general terms: Dilution methods test growth across graded concentrations, often in twofold steps.
The next test has as its system HCT-116. As to the kind of experiment: Cytotoxicity against human HCT116 cells after 4 days by WST-1 assay. The format is cell-based. The note with it: HCT-116, 96 h. The method, boiled down: (§1)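 Cells cultured in DMEM with 10% fetal calf serum. Seeded at 3000 cells/well, treated 24 h later with 9 concentrations from 100 nM to 100 µM, 8 replicates each. Viability read by WST-1 after 4 days of treatment. IC50 derived by curve fitting.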
(Tetrazolium dyes change colour on reduction, which living cells bring about.)

Test [2] in a line: Cytotoxicity against human GM637 cells after 4 days by WST-1 assay. The format is cell-based. Conditions: GM637, 96 h. The method, boiled down:
as §1

In turn, `O=C1CC(c2c(-c3ccccc3)cc3ccccn23)C(=O)N1c1ccccc1` (stereo not drawn) registered a minimum inhibitory concentration (MIC) in test [1] of 109 µM (≈ 40 µg/mL). In addition, the negative-log IC50 (pIC50) (with HCT-116; in test [2]) was under 4.00 each time.

In the case of `O=C(c1ccc2[nH]ccc2c1)N1CCN(C2c3ccccc3-c3ccccc32)CC1`, the MIC in test [1] is over 318 µM.

The molecule `O=C1CC(N2CCN(C3c4ccccc4-c4ccccc43)CC2)C(=O)N1c1ccccc1` (stereo not drawn) returned a minimal inhibitory concentration (MIC) in test [1] of 94.4 µM (≈ 40 µg/mL). The pIC50 (in the test with HCT-116; in test [2]) was under 4.00 in each case.

Regarding `COc1ccc(N2C(=O)CC(Sc3nnc[nH]3)C2=O)cc1` (stereo not drawn), the lowest concentration to inhibit growth in test [1] (MIC) was 16.4 µM (≈ 4.99 µg/mL).

On to `O=C1CC(N2CCc3ccccc3C2)C(=O)N1Cc1ccccc1` (stereo not drawn), for which, in test [1], the MIC worked out at 31.2 µM (≈ 10 µg/mL). In addition, the pIC50 (in the test on HCT-116; in test [2]) was under 4.00 throughout.

Turning to `COc1ccc(N2C(=O)CC(n3ccnc3)C2=O)cc1` (stereo not drawn), the MIC in test [1] amounted to 55.3 µM (≈ 15 µg/mL).

The molecule `O=C1CC(Sc2nc[nH]n2)C(=O)N1c1ccccc1` (stereo not drawn) displayed an MIC in test [1] of 18.2 µM (≈ 4.99 µg/mL). Moreover, the pIC50 in the test with HCT-116 is 4.77; in test [2], 4.82.

In test [1], `NNC(=O)c1ccncc1` [ISONIAZID] displayed a minimal inhibitory concentration (MIC) of 0.4 µM (≈ 0.0549 µg/mL).

On to `O=C1CC(N2CCN(C3c4ccccc4-c4ccccc43)CC2)C(=O)N1Cc1ccccc1` (stereo not drawn), for which the minimal inhibitory concentration (MIC) in test [1] came to 91.4 µM (≈ 40 µg/mL).

Take `Oc1cc(Cl)ccc1Oc1ccc(Cl)cc1Cl` [TRICLOSAN]: inhibition of growth in test [1] (MIC) required 34.5 µM (≈ 9.99 µg/mL).

`O=C1CC(c2c(-c3ccccc3)cc3ccccn23)C(=O)N1Cc1ccccc1` (stereo not drawn) showed an MIC in test [1] of 52.6 µM (≈ 20 µg/mL).

In test [1], `O=C1CC(N2CCc3ccccc3C2)C(=O)N1c1ccccc1` (stereo not drawn) yielded an MIC of 8.2 µM (≈ 2.51 µg/mL). For the same molecule, the negative-log IC50 (pIC50) (with HCT-116; in test [2]) was under 4.00 each time.

For the molecule `O=C1CC(n2ccnc2)C(=O)N1c1ccccc1` (stereo not drawn), the MIC in test [1] was determined as 82.9 µM (≈ 20 µg/mL). The pIC50 (in the test with HCT-116; in test [2]) was under 4.00 each time.

`O=C1CC(c2c3c([N+](=O)[O-])cc([N+](=O)[O-])cc3c3ccccn23)C(=O)N1c1ccccc1` (stereo not drawn) registered an MIC in test [1] of 46.5 µM (≈ 20 µg/mL). The pIC50 (in the test on HCT-116; in test [2]) was under 4.00 each time.

By MIC is commonly meant the smallest concentration in the dilution series that meets the test's criterion for growth inhibition. A high value points to weaker potency. In general, pIC50 refers to the negative decadic logarithm of the IC50, by convention in mol/L. Read a high pIC50 as a low IC50.

The record behind these values is ChEMBL document CHEMBL3098007, “Synthesis of 3-heteryl substituted pyrrolidine-2,5-diones via catalytic Michael reaction and evaluation of their inhibitory activity against InhA and Mycobacterium tuberculosis” (Eur J Med Chem, 2014).
